Laboratory results from publication PMC12248229 (PeerJ, 2025).

Columns and labels:
P-gp = assay: qRT-PCR mRNA expression in rat liver and intestine after 7 days of dosing; type: in vivo; details: after multiple doses
Outline: (§1)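 Rats (n = 6/group) gavaged daily for 7 days with test compound: 2.5 or 1 mg/kg in 0.5% CMC-Na, or 100 mg/kg in 0.5% CMC-Na with 5% DMSO. Liver and intestine harvested under chloral hydrate and stored at −80 °C. TRNzol RNA extraction; 1 μg RNA reverse-transcribed. qPCR: 95 °C 15 min, then 40 cycles of 95 °C 10 s/60 °C 32 s. […] reference; 2^−ΔΔCT.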

[1] = Stability of analytes in rat plasma; type: physicochemical; details: n = 6
[2] = test system: patients with chronic kidney disease; details: diverse group of patients with chronic kidney disease, ref Fauchier, Fauchier & Angoulvant, 2021, Herrington et al., 2023, Santos-Gallego et al., Wanner et al., 2016; cited from earlier work
[3] = cited from earlier work
in vivo = type: in vivo, Sprague-Dawley (SD) rats; details: for half-life: t1/2, rats
Oatp1b2 = assay: qRT-PCR mRNA expression in rat liver after 7 days of dosing; type: in vivo; details: after multiple doses
Outline: as §1

Ugt1a7 = assay: qRT-PCR mRNA expression in rat liver and intestine after 7 days of dosing; type: in vivo; details: after multiple doses
Outline: as §1

[4] = Autosampler (15 °C) for 6 h, nominal 15 ng/mL
[5] = Autosampler (15 °C) for 6 h, nominal 800 ng/mL
[6] = Autosampler (15 °C) for 6 h, nominal 1,500 ng/mL
[7] = Room temperature for 4 h, nominal 15 ng/mL
[8] = Room temperature for 4 h, nominal 800 ng/mL
[9] = Room temperature for 4 h, nominal 1,500 ng/mL
[10] = Three freeze–thaw cycles (−80 °C to 25 °C), nominal 15 ng/mL
[11] = Three freeze–thaw cycles (−80 °C to 25 °C), nominal 800 ng/mL
[12] = Three freeze–thaw cycles (−80 °C to 25 °C), nominal 1,500 ng/mL
[13] = −80 °C for 30 days, nominal 15 ng/mL
[14] = −80 °C for 30 days, nominal 800 ng/mL
[15] = −80 °C for 30 days, nominal 1,500 ng/mL
[16] = rats, coadministered with sorafenib, versus control group
[17] = rats, empagliflozin […] after sorafenib 100 mg/kg for 7 consecutive days, n = 6

Compound: OC[C@H]1O[C@@H](c2ccc(Cl)c(Cc3ccc(O[C@H]4CCOC4)cc3)c2)[C@H](O)[C@@H](O)[C@@H]1O [Empagliflozin]
- decrease of mRNA expression of P-gp (P-gp; rat intestine): 22.77%
- decrease of mRNA expression of P-gp (P-gp; rat liver): 61.19%
- Stability: Accuracy (RE%) [1, 4]: 4.78%
- Stability: Mean ± SD measured concentration [1, 4]: 15.72 ± 0.78 ng/mL
- Stability: Accuracy (RE%) [1, 5]: 6.63%
- Stability: Mean ± SD measured concentration [1, 5]: 853.00 ± 50.88 ng/mL
- Stability: Accuracy (RE%) [1, 6]: 3.89%
- Stability: Mean ± SD measured concentration [1, 6]: 1,558.33 ± 99.48 ng/ml
- Stability: Accuracy (RE%) [1, 7]: −0.67%
- Stability: Mean ± SD measured concentration [1, 7]: 14.90 ± 0.91 ng/mL
- Stability: Accuracy (RE%) [1, 8]: 4.71%
- Stability: Mean ± SD measured concentration [1, 8]: 837.67 ± 29.62 ng/mL
- Stability: Accuracy (RE%) [1, 9]: 2.22%
- Stability: Mean ± SD measured concentration [1, 9]: 1,533.33 ± 37.77 ng/ml
- Stability: Accuracy (RE%) [1, 10]: −0.67%
- Stability: Mean ± SD measured concentration [1, 10]: 14.90 ± 0.91 ng/mL
- Stability: Accuracy (RE%) [1, 11]: 6.65%
- Stability: Mean ± SD measured concentration [1, 11]: 853.17 ± 38.25 ng/mL
- Stability: Accuracy (RE%) [1, 12]: 1.11%
- Stability: Mean ± SD measured concentration [1, 12]: 1,516.67 ± 97.50 ng/ml
- Stability: Accuracy (RE%) [1, 13]: 1.56%
- Stability: Mean ± SD measured concentration [1, 13]: 15.23 ± 1.43 ng/mL
- Stability: Accuracy (RE%) [1, 14]: 4.15%
- Stability: Mean ± SD measured concentration [1, 14]: 833.17 ± 38.43 ng/mL
- Stability: Accuracy (RE%) [1, 15]: −1.78%
- Stability: Mean ± SD measured concentration [1, 15]: 1,473.33 ± 93.31 ng/ml
- lowering of the occurrence of cardiovascular death events [2]: 18%
- systemic exposure of each metabolite, of the total drug-related material ([3]; after oral administration, no reference given): less than 10%
- time to highest levels in the body ([3]; following a single oral dose, ref Scheen, 2014): 1.0 to 2.0 h
- dose eliminated in urine unchanged ([3]; ref Scheen, 2014): 11–19%
- AUC(0-t) (in vivo; Sprague-Dawley, rat, in vivo, po, […], AUC0–t, rats, empagliflozin […] after sorafenib 100 mg/kg for 7 consecutive days, n = 6): 0.563 ± 0.11 µg·h/mL
- AUC(0-inf) (in vivo; Sprague-Dawley, rat, in vivo, po, […], AUC0–∞, rats, empagliflozin […] after sorafenib 100 mg/kg for 7 consecutive days, n = 6): 0.586 ± 0.104 µg·h/mL
- Cmax (in vivo; Sprague-Dawley, rat, in vivo, po, […], Cmax, rats, empagliflozin […] after sorafenib 100 mg/kg for 7 consecutive days, n = 6): 0.231 ± 0.0785 µg/mL
- MRT last (in vivo; Sprague-Dawley, rat, in vivo, po, […], MRT0–t, rats, empagliflozin […] after sorafenib 100 mg/kg for 7 consecutive days, n = 6): 2.86 ± 0.21 h
- MRT inf (in vivo; Sprague-Dawley, rat, in vivo, po, […], MRT0–∞, rats, empagliflozin […] after sorafenib 100 mg/kg for 7 consecutive days, n = 6): 3.44 ± 0.52 h
- Tmax (in vivo; Sprague-Dawley, rat, in vivo, po, […], rats, empagliflozin […] after sorafenib 100 mg/kg for 7 consecutive days, n = 6): 0.4 ± 0.17 h
- Tmax (in vivo; Sprague-Dawley, rat, in vivo, po, […], rats, empagliflozin […] oral, alone, n = 6): 0.28 ± 0.12 h
- half-life (in vivo; Sprague-Dawley, rat, in vivo, po, […], empagliflozin […] after sorafenib 100 mg/kg for 7 consecutive days, n = 6): 3.14 ± 1.09 h
- half-life (in vivo; Sprague-Dawley, rat, in vivo, po, […], empagliflozin […] oral, alone, n = 6): 5.03 ± 2.29 h
- difference in Cmax of empagliflozin (higher than control) (in vivo; rats receiving both drugs versus control group): not statistically significant
- decrease of Vz/F of empagliflozin (in vivo; [16]): 50.68%
- increase of AUC0–t of empagliflozin (in vivo; [16]): 44.65%
- increase of AUC0–∞ of empagliflozin (in vivo; [16]): 30.59%
- CLz (in vivo; [17]): 4.38 ± 0.75 L/h/kg
- Vz (in vivo; [17]): 20.18 ± 8.16 L/kg
- Vz (in vivo; rats, empagliflozin […] oral, alone, n = 6): 40.92 ± 16.03 L/kg
- decrease of mRNA expression of Oatp1b2 (Oatp1b2): 37.43%
- inhibition of mRNA expression of Ugt1a7 (Ugt1a7; rat intestine): no significant inhibition
- decrease of mRNA expression of Ugt1a7 (Ugt1a7; rat liver): 40.07%
